Assay results: the array DNA melting data of Ke et al. (doi:10.1101/2024.01.08.574731)

Tests used:
[1] = melting temperature; fluorescence melt of hairpins on a sequencing array, two-state fit, raised by 9.35 °C to match UV melts; conditions: sodium 0.088 M
How it was run: (§1)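 Two-state fits, bootstrapped, provided melting temperature and folding enthalpy from Cy3 fluorescence normalised to pre-quench Cy3 and to control constructs. Library hairpins with annealed Cy3 and quencher oligos were imaged on a sequenced MiSeq flow cell in 50 mM Na-HEPES pH 8.0, 25 mM NaCl, at 2.5 °C intervals up to 60 °C. Four replicates were combined with inverse-variance weighting. A 9.35 °C upward shift was applied to fitted temperatures to match UV melts.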

[2] = folding enthalpy; higher = less favourable; fluorescence melt of hairpins on a sequencing array, two-state fit; conditions: sodium 0.088 M
How it was run: as §1

Row | Sequence | Tm [1] | folding enthalpy [2]
1 | GCAACAGGAAACTATTGC ((((.((....)).)))) | 31.8 °C | -19.2 kcal/mol
2 | GTACACGAAAGTGAGTAC ((((((....)))..))) | 36.5 °C | -15.6 kcal/mol
3 | GCTGGCGAAAGCCACAGC ((((((....)))..))) | 49.5 °C | -13.9 kcal/mol
4 | GCTAATGCGAAAGCAAGC (((..(((....)))))) | 36.1 °C | -16.4 kcal/mol
5 | GATCATATCATGATC ((((((...)))))) | 50.4 °C | -37.2 kcal/mol
6 | GTGAGAGGAAACTCTTAC ((.((((....)))).)) | 38.2 °C | -30.9 kcal/mol
7 | GCACACGAAAGTGTATGC ((((((....)))..))) | 45.8 °C | -15.1 kcal/mol
8 | GCCCGCGAAAGCGGTGGC ((((((....)))..))) | 57.7 °C | -12.2 kcal/mol
9 | GTGTATGGAAACGTACAC (((((.(....).))))) | 47.2 °C | -33.9 kcal/mol
10 | GACCACGAAAGTGACGTC ((((((....)))..))) | 37.5 °C | -16.5 kcal/mol
11 | GCCTGAACGAAAGTTGGC (((..(((....)))))) | 45.5 °C | -23.2 kcal/mol
12 | GAACTAGGAAACTAGCTC ((.((((....)))).)) | 29 °C | -21.3 kcal/mol
13 | GGGAACGAAAGTTTGCCC ((((((....)))..))) | 31.8 °C | -20.8 kcal/mol
14 | GCCAACCGAAAGGTAGGC (((.(((....))).))) | 60.4 °C | -39.1 kcal/mol
15 | GCCGGCGAAAGCCTAGGC ((((((....)))..))) | 60.1 °C | -24.5 kcal/mol
16 | GTCAAGGGAAACCCTGAC ((((.((....)).)))) | 43.7 °C | -33.8 kcal/mol
17 | GAGTGCCGAAAGGCCCTC (((.(((....))).))) | 51.3 °C | -18.3 kcal/mol
18 | GTGCATCGAAAGATCCAC (((.(((....))).))) | 38.1 °C | -28.2 kcal/mol
19 | GGCTAGGGAAACCTAGCC (((((((....))))))) | 67.5 °C | -42.6 kcal/mol
20 | GCTCAGCGAAAGCGCAGC (((..((....))..))) | 45.7 °C | -14.8 kcal/mol
21 | GGGTGTACGAAAGTACCC (((..(((....)))))) | 53.3 °C | -23.1 kcal/mol
22 | GGTCCCTCGAAAGAGACC (((..(((....)))))) | 34.8 °C | -17.1 kcal/mol
23 | GATCCGAGCTCGGATC ((((((....)))))) | 63 °C | -37.3 kcal/mol

Row | Sequence | Tm [1] | folding enthalpy [2]
24 | GATCACTCCGTGATC ((((((...)))))) | 59.2 °C | -44 kcal/mol
25 | GTGGGCGGAAACACCCAC (((((.(....).))))) | 53.1 °C | -43.3 kcal/mol
26 | GATCGCCCCGGCGATC ((((((....)))))) | 69.2 °C | -33 kcal/mol
27 | GCATTCGAAAGAATGTGC ((((((....)))..))) | 50.6 °C | -36.8 kcal/mol
28 | GCTGTGGGAAACTACGGC ((.((.(....).)).)) | 42.6 °C | -31.6 kcal/mol
29 | GAGCACGAAAGTGCGCTC ((((((....)))..))) | 67.2 °C | -12.5 kcal/mol
30 | GATCTGAGCTCAGATC ((((((....)))))) | 55.6 °C | -51.6 kcal/mol
31 | GATCCACAGGTGGATC ((((((....)))))) | 57 °C | -40.9 kcal/mol
32 | GGAGGGGCGAAAGCCTCC (((..(((....)))))) | 44.8 °C | -13.4 kcal/mol
33 | CGCTGCCGGAAACGGGCG (((..(((....)))))) | 46.7 °C | -22.8 kcal/mol
34 | GCGGGAGGAAACTCTCGC (((.(((....))).))) | 57.5 °C | -37.2 kcal/mol
35 | GAGCCCGGAAACGGACCC (.(.(((....))).).) | 25.7 °C | -11.2 kcal/mol
36 | GCGCCGCGAAAGCTCCGC (((..((....))..))) | 44.9 °C | -16.8 kcal/mol
37 | GATCTGCCACAGATC ((((((...)))))) | 48.9 °C | -31.8 kcal/mol
38 | GATCAACACTTTGATC ((((((....)))))) | 47.6 °C | -37.8 kcal/mol
39 | GTAAGAACGAAAGTTTAC (((..(((....)))))) | 24.3 °C | -8.19 kcal/mol
40 | GCTTAACCGAAAGGTAGC (((..(((....)))))) | 42.2 °C | -19 kcal/mol
41 | GTGTCCGAAAGGAGCAC ((((((....))).))) | 49 °C | -23.9 kcal/mol
42 | GGCTGTCCGAAAGGAGCC (((..(((....)))))) | 47.4 °C | -25.1 kcal/mol
43 | GTTGGTGCGAAAGCAAAC (((..(((....)))))) | 43 °C | -20.7 kcal/mol
44 | GGCAATGGAAACACTGCC ((((.((....)).)))) | 44 °C | -33.2 kcal/mol
45 | GATAAGGAAACTTATC ((((((....)))))) | 40.1 °C | -26.8 kcal/mol
46 | GCGGCCCCCGC ((((...)))) | 56.6 °C | -20.4 kcal/mol

Row | Sequence | Tm [1] | folding enthalpy [2]
47 | GACTGTGGAAACACGGTC (((.(((....))).))) | 52.2 °C | -40.6 kcal/mol
48 | CGCATCGGAAACGAGCG (((.(((....)))))) | 49.5 °C | -31.8 kcal/mol
49 | GATCCTTGAGAGGATC ((((((....)))))) | 53.6 °C | -42.5 kcal/mol
50 | GTCGGCGAAAGCCGAGAC ((((((....)))..))) | 55.6 °C | -7.78 kcal/mol
51 | CGTGTCGGAAACGAACG (((.(((....)))))) | 37.7 °C | -24.3 kcal/mol
52 | GTTGCACGAAAGTGGAAC (((.(((....))).))) | 56.6 °C | -35.5 kcal/mol
53 | GTGTTTCGAAAGAATCAC (((.(((....))).))) | 45 °C | -39.3 kcal/mol
54 | GGAAGGTCGAAAGACTCC (((..(((....)))))) | 33.1 °C | -13.8 kcal/mol
55 | CGCAACCGGAAACGGGCG (((..(((....)))))) | 50.1 °C | -20.8 kcal/mol
56 | GGGATTCGAAAGAAACCC (((.(((....))).))) | 50.6 °C | -48.4 kcal/mol
57 | GATCATACCCATGATC ((((((....)))))) | 46.5 °C | -38.6 kcal/mol
58 | GATCTCTGGAGAGATC ((((((....)))))) | 53.1 °C | -34.4 kcal/mol
59 | GATCGCTGATGCGATC ((((((....)))))) | 67.2 °C | -34.8 kcal/mol
60 | GATCGGCAGCCGATC ((((((...)))))) | 55.2 °C | -50.7 kcal/mol
61 | GATCTTGAAAAGATC ((((((...)))))) | 54.8 °C | -33.5 kcal/mol
62 | GCCTGGCGAAAGCCTAGC ((..(((....)))..)) | 41 °C | -12.8 kcal/mol
63 | GCGTTTGGAAACAAACAC (.(((((....))))).) | 40.6 °C | -12.8 kcal/mol
64 | GGAAAAGGAAACTTTCCC ((.((((....)))).)) | 27.8 °C | -13.1 kcal/mol
65 | GATCGCCACCGCGATC ((((((....)))))) | 67.1 °C | -40.2 kcal/mol
66 | GTTGGCGAAAGCCCAAAC ((((((....)))..))) | 24.8 °C | -7.1 kcal/mol
67 | GATCCGTTCCGGATC ((((((...)))))) | 59.2 °C | -46 kcal/mol
68 | GATCCCCGGTGGGATC ((((((....)))))) | 57.7 °C | -37.5 kcal/mol
69 | GATCCGATTACGGATC ((((((....)))))) | 58.4 °C | -34.2 kcal/mol

Row | Sequence | Tm [1] | folding enthalpy [2]
70 | CGCACGCGGAAACGCGCG (((..(((....)))))) | 57 °C | -9.61 kcal/mol
71 | GACGCCCCGAAAGGGGTC (((..(((....)))))) | 40.2 °C | -7.73 kcal/mol
72 | CGCAGCCGGAAACGGGCG (((..(((....)))))) | 47.9 °C | -20 kcal/mol
73 | ACTTTGAAAAAAGT (((((....))))) | 30.6 °C | -8.08 kcal/mol
74 | GGAAACGAAAGTTTTTCC ((((((....)))..))) | 30.6 °C | -10.8 kcal/mol
75 | GCGAGAGGAAACTCTCAC (.(((((....))))).) | 39 °C | -17.9 kcal/mol
76 | GTATGCGAAAGCATAC ((((((....)))))) | 69.2 °C | -28.3 kcal/mol
77 | GCGCGCGAAAGCGGTCGC ((((((....)))..))) | 63.6 °C | -16.1 kcal/mol
78 | GATCGACAAATCGATC ((((((....)))))) | 48.1 °C | -31.2 kcal/mol
79 | CGCCTCGGAAACGAGCG (((.(((....)))))) | 54.8 °C | -26.9 kcal/mol
80 | GGTGTGGGAAACTACGCC ((.((.(....).)).)) | 43.4 °C | -29.6 kcal/mol
81 | GATCTACCTCTAGATC ((((((....)))))) | 37.8 °C | -36.3 kcal/mol
82 | GATCTGCCATCAGATC ((((((....)))))) | 49.4 °C | -46 kcal/mol
83 | GCGTCAGTACGC ((((....)))) | 51.1 °C | -20.1 kcal/mol
84 | GCCCGGCGAAAGCGGCGC ((.(.((....)).).)) | 64.6 °C | -21.1 kcal/mol
85 | GTCCCTGGAAACAAGGAC ((((.((....)).)))) | 34.7 °C | -20 kcal/mol
86 | GATGCCGAAAGGCAGATC ((((((....)))..))) | 52.2 °C | -15.6 kcal/mol
87 | GCCTGGGGAAACTCAGGC (((((.(....).))))) | 58.4 °C | -36 kcal/mol
88 | GCCCCTGGAAACAGAGGC (((.(((....))).))) | 46.3 °C | -27.7 kcal/mol
89 | GATCCAAGTTTGGATC ((((((....)))))) | 52.1 °C | -41.1 kcal/mol
90 | ATTCTGAAAAGAAT (((((....))))) | 32.2 °C | -12.6 kcal/mol
91 | GATTCCCGAAAGGGCATC (((.(((....))).))) | 41.5 °C | -20.8 kcal/mol
92 | GCGCTTGGAAACAAGCAC (.(((((....))))).) | 45.7 °C | -15.2 kcal/mol
